From ChEMBL document CHEMBL4118126, “An orally available, brain-penetrant CAMKK2 inhibitor reduces food intake in rodent model” (Bioorg Med Chem Lett, 2018)
In brackets after ≈: the same amount, converted by molar mass.

Tests used:
[1] = biological target: Calcium/calmodulin-dependent protein kinase kinase 2 (Mus musculus, UniProt Q8C078); experiment: Inhibition of CAMKK2 in mouse N39 cells assessed as decrease in AMPKalpha phosphorylation at T172 preincubated for 80 mins followed by […] addition by ELISA; assay type: cell-based
In short: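 Mouse N39 cells seeded ~1000 cells/well, cultured overnight at 37°C, 5% CO2, then exposed to compound in DMSO for 80 min before ionomycin stimulation ([…] as added). Cells were lysed in extraction buffer for 30 min on ice, then diluted into ice-cold lysis buffer containing protease and phosphatase inhibitors for MSD read-out.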

[2] = Solubility of the compound in pH 7.4 phosphate buffer saline after 1 hr by chemiluminescence nitrogen detection method; assay type: physicochemical; settings: phosphate buffered saline
In short: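 Kinetic solubility: 10 mM DMSO stock diluted 1:20 into 10 mM phosphate-buffered saline pH 7.4, equilibrated 1 h at RT, filtered, and filtrate quantified by calibrated flow-injection chemiluminescent nitrogen detection.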

[3] = biological target: Mitogen-activated protein kinase 8 (Homo sapiens, UniProt P45983); experiment: Inhibition of JNK1 (unknown origin)
Insulin receptor = Insulin receptor (Homo sapiens, UniProt P06213); experiment: Inhibition of INSR (unknown origin); settings: read-out: pIC50 (converted)
[4] = biological target: T1, Inhibitor of nuclear factor kappa-B kinase subunit alpha (Homo sapiens, UniProt O15111); experiment: Inhibition of IKK1 (unknown origin)
T1 sequence (O15111 whole entry): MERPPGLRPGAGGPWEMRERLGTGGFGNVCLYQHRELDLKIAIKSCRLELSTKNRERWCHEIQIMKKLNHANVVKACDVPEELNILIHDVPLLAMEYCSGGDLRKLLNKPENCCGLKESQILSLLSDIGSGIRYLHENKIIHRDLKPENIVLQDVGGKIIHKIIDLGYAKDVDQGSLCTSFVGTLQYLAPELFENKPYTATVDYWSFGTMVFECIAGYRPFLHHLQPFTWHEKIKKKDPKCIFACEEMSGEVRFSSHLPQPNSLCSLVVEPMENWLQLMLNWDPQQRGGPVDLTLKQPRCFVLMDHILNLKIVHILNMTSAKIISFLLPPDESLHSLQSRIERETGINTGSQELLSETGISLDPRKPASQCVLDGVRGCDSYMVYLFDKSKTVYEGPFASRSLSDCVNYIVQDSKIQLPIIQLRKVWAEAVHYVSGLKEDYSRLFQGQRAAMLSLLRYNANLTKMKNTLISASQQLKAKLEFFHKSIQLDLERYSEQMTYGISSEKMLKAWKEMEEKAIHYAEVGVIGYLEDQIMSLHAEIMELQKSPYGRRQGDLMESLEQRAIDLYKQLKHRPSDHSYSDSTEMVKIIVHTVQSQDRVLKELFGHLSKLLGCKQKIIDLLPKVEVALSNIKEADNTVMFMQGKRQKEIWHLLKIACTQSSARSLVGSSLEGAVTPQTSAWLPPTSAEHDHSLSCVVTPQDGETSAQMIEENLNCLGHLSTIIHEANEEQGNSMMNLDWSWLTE

[5] = biological target: Calcium/calmodulin-dependent protein kinase kinase 2 (Homo sapiens, UniProt Q96RR4); experiment: Inhibition of full-length human GST-tagged CAMKK2 using 5FAM-AKPKGNKDYHLQTCCGSLAYRRR-amide as substrate preincubated for 30 mins followed by substrate addition measured after 120 mins by fluorescence polarization assay
[6] = biological target: Phosphatidylinositol 4,5-bisphosphate 3-kinase catalytic subunit gamma isoform (Homo sapiens, UniProt P48736); experiment: Inhibition of PI3Kgamma (unknown origin)
[7] = biological target: Glycogen synthase kinase-3 beta (Homo sapiens, UniProt P49841); experiment: Inhibition of GSK3beta (unknown origin)
Glycogen synthase kinase-3 beta, sequence (P49841 whole entry): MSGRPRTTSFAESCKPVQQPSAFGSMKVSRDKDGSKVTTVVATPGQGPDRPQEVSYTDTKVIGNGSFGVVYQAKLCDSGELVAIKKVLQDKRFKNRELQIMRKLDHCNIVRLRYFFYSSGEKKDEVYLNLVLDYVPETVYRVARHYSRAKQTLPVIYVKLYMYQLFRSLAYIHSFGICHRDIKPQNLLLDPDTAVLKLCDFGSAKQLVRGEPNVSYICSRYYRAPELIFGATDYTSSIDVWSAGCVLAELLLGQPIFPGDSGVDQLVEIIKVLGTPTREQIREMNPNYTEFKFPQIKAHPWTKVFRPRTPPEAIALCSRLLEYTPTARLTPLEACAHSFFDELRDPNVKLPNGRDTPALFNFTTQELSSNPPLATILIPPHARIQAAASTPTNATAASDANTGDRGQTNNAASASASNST

Phosphatidylinositol 4,5-bisphosphate 3-kinase catalytic subunit gamma isoform, sequence (P48736 whole entry, canonical isoform): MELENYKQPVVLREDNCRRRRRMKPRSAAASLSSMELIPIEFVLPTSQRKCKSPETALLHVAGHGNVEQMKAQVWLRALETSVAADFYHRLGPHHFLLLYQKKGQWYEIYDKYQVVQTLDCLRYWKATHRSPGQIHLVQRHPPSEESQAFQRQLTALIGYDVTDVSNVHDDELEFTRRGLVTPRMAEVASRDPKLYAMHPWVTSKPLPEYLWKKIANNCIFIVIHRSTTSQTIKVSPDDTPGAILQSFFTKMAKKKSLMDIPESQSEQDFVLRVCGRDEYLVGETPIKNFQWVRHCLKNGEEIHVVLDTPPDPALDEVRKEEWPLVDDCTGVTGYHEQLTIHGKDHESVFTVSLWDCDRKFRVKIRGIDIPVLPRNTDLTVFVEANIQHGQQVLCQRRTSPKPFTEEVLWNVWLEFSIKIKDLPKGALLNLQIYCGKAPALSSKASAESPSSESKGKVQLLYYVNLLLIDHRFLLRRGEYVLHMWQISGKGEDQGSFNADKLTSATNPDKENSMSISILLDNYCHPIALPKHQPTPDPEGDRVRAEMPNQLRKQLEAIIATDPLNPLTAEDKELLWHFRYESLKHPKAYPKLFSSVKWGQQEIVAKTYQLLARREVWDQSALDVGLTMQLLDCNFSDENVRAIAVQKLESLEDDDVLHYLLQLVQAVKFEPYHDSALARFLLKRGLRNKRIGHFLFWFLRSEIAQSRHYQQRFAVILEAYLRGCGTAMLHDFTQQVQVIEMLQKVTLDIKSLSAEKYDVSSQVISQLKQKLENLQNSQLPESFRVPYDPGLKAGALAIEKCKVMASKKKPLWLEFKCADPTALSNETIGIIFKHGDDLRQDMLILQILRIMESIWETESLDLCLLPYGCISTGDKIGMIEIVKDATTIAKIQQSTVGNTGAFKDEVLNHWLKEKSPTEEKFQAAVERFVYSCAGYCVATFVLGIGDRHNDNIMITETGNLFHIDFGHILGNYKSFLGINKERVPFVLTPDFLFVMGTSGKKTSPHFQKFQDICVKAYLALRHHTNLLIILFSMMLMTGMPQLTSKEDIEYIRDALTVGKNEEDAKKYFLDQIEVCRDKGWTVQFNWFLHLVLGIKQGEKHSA
Insulin receptor, sequence (P06213 28-758 limits assumed): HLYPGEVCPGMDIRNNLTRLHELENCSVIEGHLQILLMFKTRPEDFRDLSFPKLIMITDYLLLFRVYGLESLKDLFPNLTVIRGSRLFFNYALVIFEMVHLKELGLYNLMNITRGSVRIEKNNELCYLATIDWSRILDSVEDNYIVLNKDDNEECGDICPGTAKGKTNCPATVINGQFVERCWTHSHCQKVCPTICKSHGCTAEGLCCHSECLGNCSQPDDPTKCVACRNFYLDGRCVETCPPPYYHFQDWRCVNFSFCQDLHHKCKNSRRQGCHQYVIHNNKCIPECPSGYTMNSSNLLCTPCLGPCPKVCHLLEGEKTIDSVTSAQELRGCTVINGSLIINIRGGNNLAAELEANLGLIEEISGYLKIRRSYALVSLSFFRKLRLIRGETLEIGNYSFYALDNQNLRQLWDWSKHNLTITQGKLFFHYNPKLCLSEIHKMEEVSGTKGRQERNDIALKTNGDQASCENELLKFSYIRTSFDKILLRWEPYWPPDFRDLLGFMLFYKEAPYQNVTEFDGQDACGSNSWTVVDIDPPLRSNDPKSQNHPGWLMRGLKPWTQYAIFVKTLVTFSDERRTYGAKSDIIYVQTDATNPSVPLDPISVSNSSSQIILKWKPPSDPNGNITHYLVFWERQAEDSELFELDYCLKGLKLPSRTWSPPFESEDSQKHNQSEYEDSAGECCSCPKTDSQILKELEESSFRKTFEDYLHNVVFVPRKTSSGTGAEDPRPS
Insulin receptor, sequence (P06213 763-1382 limits assumed): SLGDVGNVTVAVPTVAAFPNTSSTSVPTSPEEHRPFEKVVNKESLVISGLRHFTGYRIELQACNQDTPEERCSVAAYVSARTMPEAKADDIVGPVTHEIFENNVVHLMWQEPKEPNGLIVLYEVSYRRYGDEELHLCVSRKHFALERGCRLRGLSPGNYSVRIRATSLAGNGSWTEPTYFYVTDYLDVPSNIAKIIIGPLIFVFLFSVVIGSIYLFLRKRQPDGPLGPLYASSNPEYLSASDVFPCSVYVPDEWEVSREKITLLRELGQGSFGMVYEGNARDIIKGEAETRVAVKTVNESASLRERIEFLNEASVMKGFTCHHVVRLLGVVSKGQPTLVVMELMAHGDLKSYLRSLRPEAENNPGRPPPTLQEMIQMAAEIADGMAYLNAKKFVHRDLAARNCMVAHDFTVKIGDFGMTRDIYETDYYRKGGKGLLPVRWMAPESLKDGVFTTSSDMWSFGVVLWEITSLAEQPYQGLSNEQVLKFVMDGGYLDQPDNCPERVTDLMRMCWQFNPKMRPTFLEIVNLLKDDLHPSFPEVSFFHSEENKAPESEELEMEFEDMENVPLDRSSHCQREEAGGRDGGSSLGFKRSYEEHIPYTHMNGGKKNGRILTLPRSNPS
Calcium/calmodulin-dependent protein kinase kinase 2 (Homo sapiens, UniProt Q96RR4), sequence (Q96RR4 whole entry, canonical isoform): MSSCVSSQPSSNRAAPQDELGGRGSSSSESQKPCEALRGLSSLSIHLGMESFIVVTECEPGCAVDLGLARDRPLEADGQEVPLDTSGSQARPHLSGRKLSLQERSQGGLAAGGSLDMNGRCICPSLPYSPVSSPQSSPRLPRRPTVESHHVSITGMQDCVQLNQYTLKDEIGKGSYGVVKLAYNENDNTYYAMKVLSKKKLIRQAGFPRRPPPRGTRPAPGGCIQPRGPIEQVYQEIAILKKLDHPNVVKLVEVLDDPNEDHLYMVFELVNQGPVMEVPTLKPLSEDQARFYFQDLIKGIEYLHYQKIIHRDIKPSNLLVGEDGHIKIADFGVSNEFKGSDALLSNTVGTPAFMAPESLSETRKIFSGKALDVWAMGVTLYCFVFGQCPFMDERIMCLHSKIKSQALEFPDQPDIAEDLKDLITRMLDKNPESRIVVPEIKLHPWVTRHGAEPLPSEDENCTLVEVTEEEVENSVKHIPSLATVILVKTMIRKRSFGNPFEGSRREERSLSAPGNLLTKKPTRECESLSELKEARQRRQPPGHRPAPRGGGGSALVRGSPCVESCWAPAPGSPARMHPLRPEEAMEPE
Mitogen-activated protein kinase 8, sequence (P45983 whole entry): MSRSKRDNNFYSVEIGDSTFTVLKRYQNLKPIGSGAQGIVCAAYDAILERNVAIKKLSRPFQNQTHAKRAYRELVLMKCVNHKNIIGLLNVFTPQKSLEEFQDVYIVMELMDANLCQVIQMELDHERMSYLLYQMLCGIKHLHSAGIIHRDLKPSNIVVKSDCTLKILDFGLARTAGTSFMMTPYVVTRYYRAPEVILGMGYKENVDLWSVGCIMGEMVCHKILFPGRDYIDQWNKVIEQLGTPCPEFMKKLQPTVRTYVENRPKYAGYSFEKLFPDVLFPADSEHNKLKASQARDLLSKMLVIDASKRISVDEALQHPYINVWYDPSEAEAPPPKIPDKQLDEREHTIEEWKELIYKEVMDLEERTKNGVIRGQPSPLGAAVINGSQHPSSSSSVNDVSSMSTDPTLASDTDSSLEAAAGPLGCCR
Calcium/calmodulin-dependent protein kinase kinase 2 (Mus musculus, UniProt Q8C078), sequence (Q8C078 whole entry): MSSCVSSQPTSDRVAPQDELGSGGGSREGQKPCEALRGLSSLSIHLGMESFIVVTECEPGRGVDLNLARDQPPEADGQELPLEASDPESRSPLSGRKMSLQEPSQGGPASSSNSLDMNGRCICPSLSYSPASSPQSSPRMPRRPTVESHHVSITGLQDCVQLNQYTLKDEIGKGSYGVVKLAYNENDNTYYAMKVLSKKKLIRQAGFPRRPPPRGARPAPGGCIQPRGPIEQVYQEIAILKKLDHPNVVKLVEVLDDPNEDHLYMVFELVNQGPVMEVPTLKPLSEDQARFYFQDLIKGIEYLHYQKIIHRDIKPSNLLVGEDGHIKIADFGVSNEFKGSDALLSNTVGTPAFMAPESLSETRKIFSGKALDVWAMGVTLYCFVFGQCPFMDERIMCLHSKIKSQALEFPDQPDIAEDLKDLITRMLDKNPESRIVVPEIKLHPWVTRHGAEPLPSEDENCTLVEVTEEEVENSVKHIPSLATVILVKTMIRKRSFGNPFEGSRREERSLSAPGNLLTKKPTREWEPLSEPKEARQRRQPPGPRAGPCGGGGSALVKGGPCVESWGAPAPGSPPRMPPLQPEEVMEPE

| SMILES | IC50 [1] [µM] | solubility at 1 h [2] [µM] | IC50 [3] [nM] | IC50 (Insulin receptor) [nM] | IC50 [4] [nM] | IC50 [5] [nM] | IC50 [6] [nM] | IC50 [7] [µM] |
| --- | --- | --- | --- | --- | --- | --- | --- | --- |
| NC(=O)c1ccc(-c2c[nH]c3ncc(-c4ccccc4O)cc23)cc1C1CCCC1 | 3.98 | 6 (≈ 2.38 µg/mL) | – | – | – | – | – | – |
| CS(=O)(=O)Nc1cccc(-c2cc3c(-c4ccc(C(N)=O)cc4)ccnc3[nH]2)c1 | 3.16 | 13 (≈ 5.28 µg/mL) | 200 | 1260 | 158 | 3.16 to 12.6 | – | – |
| COc1ccccc1-c1cnc2[nH]cc(-c3ccc(C(N)=O)c(C4CCCC4)c3)c2c1 | > 10 | 1 (≈ 0.412 µg/mL) | – | – | – | – | – | – |
| Cc1ccc(CN2CCOCC2)cc1-c1cc2c(-c3ccc(C(N)=O)c(C(C)C)c3)ccnc2[nH]1 | 0.2 | 1 (≈ 0.469 µg/mL) | 631 | > 10000 | 158 | 1.58 to 20 | – | – |
| Cc1cc(CN2CCOCC2)ccc1-c1cc2c(-c3ccc(C(N)=O)cc3)ccnc2[nH]1 | 2 | 18 (≈ 7.68 µg/mL) | 631 | 3980 | 126 | 7.94 to 25.1 | – | – |
| COc1ccccc1Nc1ncc(F)c(-c2ccc(C(N)=O)c(C(C)C)c2)n1 | 3.16 | 11 (≈ 4.18 µg/mL) | 3160 | – | – | 39.8 to 316 | > 10000 | 7.94 |
| O=C(O)c1ccc(-c2c[nH]c3ncc(-c4ccccc4)cc23)cc1C1CCCC1 [GSK-650394] | 1.26 | 150 (≈ 57.4 µg/mL) | – | – | – | – | – | – |
| COc1ccccc1Nc1nccc(-c2ccc(C(=O)O)c(C(C)C)c2)n1 | 1 | > 367 | 3160 | – | – | 2 | 1580 | 15.8 |
| NC(=O)c1ccc(-c2c[nH]c3ncc(-c4ccccc4OC(F)(F)F)cc23)cc1C1CCCC1 | > 10 | 2 (≈ 0.931 µg/mL) | – | – | – | – | – | – |
| CS(=O)(=O)Nc1ccc(-c2cc3c(-c4ccc(C(N)=O)cc4)ccnc3[nH]2)cc1 | 0.316 | 5 (≈ 2.03 µg/mL) | 63.1 | 316 | 31.6 | 2 to 12.6 | – | – |
| COc1ccccc1Nc1ncc(Cl)c(-c2ccc(C(N)=O)c(C(C)C)c2)n1 | > 10 | 5 (≈ 1.98 µg/mL) | > 10000 | – | – | 158 to 1580 | 6310 | 20 |
| O=C(O)c1ccc(-c2ccnc(Nc3cccc(-c4ccccc4)c3)n2)cc1 | 7.94 | 14 (≈ 5.14 µg/mL) | 398 | – | – | 7.94 to 100 | 12.6 | 0.398 |
| N#CCc1ccccc1-c1cnc2[nH]cc(-c3ccc(C(N)=O)c(C4CCCC4)c3)c2c1 | – | 96 (≈ 40.4 µg/mL) | – | – | – | – | – | – |
| CS(=O)(=O)c1cccc(-c2cnc3[nH]cc(-c4ccc(C(=O)O)cc4)c3c2)c1 | – | 177 (≈ 69.5 µg/mL) | – | – | – | – | – | – |
| O=C(O)c1ccc(-c2c[nH]c3ncc(-c4ccccc4Oc4ccccc4)cc23)cc1 | – | 24 (≈ 9.75 µg/mL) | – | – | – | – | – | – |
| CN(C)CCCNC(=O)c1ccc(-c2cc3c(-c4ccc(C(N)=O)cc4)ccnc3[nH]2)cc1 | > 10 | 29 (≈ 12.8 µg/mL) | 126 | 158 | 79.4 | 1.58 to 12.6 | – | – |
| Cc1ccc2c(-c3ccc(C(=O)O)c(C4CCCC4)c3)c[nH]c2n1 | > 10 | > 279 | – | – | – | – | – | – |
| CC(C)Cc1cc(-c2c[nH]c3ncc(-c4ccccc4)cc23)ccc1C(=O)O | – | 333 (≈ 123 µg/mL) | – | – | – | 5.01 to 25.1 | – | – |
| NC(=O)c1ccc(-c2ccnc(Nc3cc(-c4ccccc4)ccc3F)n2)cc1 | 7.94 | 3 (≈ 1.15 µg/mL) | > 10000 | – | – | 20 | > 10000 | 2.51 |
| N#Cc1ccc2c(-c3ccc(C(=O)O)cc3)c[nH]c2n1 | – | 235 (≈ 61.9 µg/mL) | – | – | – | 2510 to 10000 | – | – |
| c1ccc(-c2cnc3[nH]cc(-c4ccc(-c5nn[nH]n5)cc4)c3c2)cc1 | – | 276 (≈ 93.4 µg/mL) | – | – | – | – | – | – |
| COc1ccccc1Nc1nccc(-c2ccc(C(N)=O)c(C(C)C)c2)n1 | > 10 | 10 (≈ 3.62 µg/mL) | 1580 | – | – | 63.1 to 1580 | 2510 | > 25.1 |
| Cc1ccc(CN2CCOCC2)cc1-c1cc2c(-c3ccc(C(N)=O)cc3)ccnc2[nH]1 | 0.0316 | 2 (≈ 0.853 µg/mL) | 6310 | > 10000 | 3160 | 1.58 to 15.8 | – | – |
| O=C(O)c1ccc(-c2c[nH]c3ncccc23)cc1C1CCCC1 | 3.98 | > 290 | – | – | – | – | – | – |

| SMILES | IC50 [1] [µM] | solubility at 1 h [2] [µM] | IC50 [3] [nM] | IC50 (Insulin receptor) [nM] | IC50 [4] [nM] | IC50 [5] [nM] | IC50 [6] [nM] | IC50 [7] [µM] |
| --- | --- | --- | --- | --- | --- | --- | --- | --- |
| CN(C)Cc1ccc(-c2cc3c(-c4ccc(C(N)=O)cc4)ccnc3[nH]2)cc1 | 0.158 | 157 (≈ 58.2 µg/mL) | 79.4 | 316 | 79.4 | 3.16 to 25.1 | – | – |
| Cc1cc(OCCN2CCOCC2)ccc1-c1cc2c(-c3ccc(C(N)=O)cc3)ccnc2[nH]1 | 0.158 | 11 (≈ 5.02 µg/mL) | 200 | 1260 | 126 | 1.58 | – | – |
| CC(C)c1cc(-c2c[nH]c3nc(C#N)ccc23)ccc1C(=O)O | 6.31 | > 172 | – | – | – | – | – | – |
| O=C(O)c1ccc(-c2c[nH]c3ncc(-c4ccccc4)cc23)cc1 | – | 82 (≈ 25.8 µg/mL) | – | – | – | 200 | – | – |
| CN(C)Cc1cccc(-c2cc3c(-c4ccc(C(N)=O)cc4)ccnc3[nH]2)c1 | 0.126 | 56 (≈ 20.7 µg/mL) | 631 | 631 | 79.4 | 3.98 to 31.6 | – | – |
| NC(=O)c1ccc(-c2c[nH]c3ncc(-c4ccccc4Oc4ccccc4)cc23)cc1C1CCCC1 | > 10 | 52 (≈ 24.6 µg/mL) | – | – | – | – | – | – |
| CN(C)c1ccccc1-c1cnc2[nH]cc(-c3ccc(C(N)=O)c(C4CCCC4)c3)c2c1 | > 10 | 2 (≈ 0.849 µg/mL) | – | – | – | – | – | – |
| N#Cc1ccc2c(-c3ccc(C(N)=O)c(C4CCCC4)c3)c[nH]c2n1 | – | 7 (≈ 2.31 µg/mL) | – | – | – | 1260 to 10000 | – | – |
| Cc1cc(-c2c[nH]c3ncc(-c4ccccc4)cc23)ccc1C(=O)O | – | 100 (≈ 32.8 µg/mL) | – | – | – | – | – | – |
| N#Cc1ccc2c(-c3ccc(C(=O)O)c(C4CCCC4)c3)c[nH]c2n1 | 6.31 | 155 (≈ 51.4 µg/mL) | – | – | – | – | – | – |
| COc1ccccc1-c1cc2c(-c3ccc(C(N)=O)cc3)ccnc2[nH]1 | 0.794 | 16 (≈ 5.49 µg/mL) | 158 | 1580 | 158 | 3.16 to 20 | – | – |
| CC(C)c1cc(-c2c[nH]c3nc(C#N)ccc23)ccc1C(N)=O | – | 14 (≈ 4.26 µg/mL) | – | – | – | 1260 to 10000 | – | – |
| Cc1ccc(OCCN2CCOCC2)cc1-c1cc2c(-c3ccc(C(N)=O)cc3)ccnc2[nH]1 | – | 17 (≈ 7.76 µg/mL) | 158 | 3980 | 200 | 2 to 31.6 | – | – |
| CN(C)CCCNC(=O)c1cccc(-c2cc3c(-c4ccc(C(N)=O)cc4)ccnc3[nH]2)c1 | 3.98 | – | 631 | 3160 | 126 | 2.51 to 12.6 | – | – |
| CC(C)Oc1ccccc1-c1cnc2[nH]cc(-c3ccc(C(N)=O)c(C4CCCC4)c3)c2c1 | > 10 | – | – | – | – | – | – | – |
| CS(=O)(=O)c1cccc(-c2cnc3[nH]cc(-c4ccc(C(N)=O)cc4)c3c2)c1 | – | > 115 | – | – | – | – | – | – |
| Cc1c(OCCN2CCOCC2)cccc1-c1cc2c(-c3ccc(C(N)=O)cc3)ccnc2[nH]1 | 0.251 | 17 (≈ 7.76 µg/mL) | 251 | 3160 | 158 | 2 to 15.8 | – | – |
| NC(=O)c1ccc2c(-c3ccc(C(=O)O)c(C4CCCC4)c3)c[nH]c2n1 | – | > 205 | – | – | – | 1260 to 10000 | – | – |
| CCc1cc(-c2c[nH]c3ncc(-c4ccccc4)cc23)ccc1C(=O)O | – | 178 (≈ 60.9 µg/mL) | – | – | – | 20 | – | – |
| COC(=O)c1ccc(-c2c[nH]c3ncc(-c4ccccc4)cc23)cc1 | – | 5 (≈ 1.64 µg/mL) | – | – | – | 1260 | – | – |
| CC(C)c1cc(-c2c[nH]c3ncc(-c4ccccc4)cc23)ccc1C(=O)O | 1.26 | > 439 | – | – | – | – | – | – |
| NC(=O)c1ccc(-c2c[nH]c3ncc(-c4ccccc4C(F)(F)F)cc23)cc1C1CCCC1 | – | 12 (≈ 5.39 µg/mL) | – | – | – | – | – | – |
| Cc1c(CN2CCOCC2)cccc1-c1cc2c(-c3ccc(C(N)=O)cc3)ccnc2[nH]1 | 0.2 | 18 (≈ 7.68 µg/mL) | 316 | 1260 | 100 | 1.58 to 12.6 | – | – |
| NC(=O)c1ccc(-c2c[nH]c3ncc(-c4ccccc4Oc4ccccc4)cc23)cc1 | – | 9 (≈ 3.65 µg/mL) | – | – | – | – | – | – |
